Legend:
Details in all cases: stereoisomer not certain
[1] = molecular target: OR10H3 (Homo sapiens) (UniProt O60404)
Method in brief: (§1)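 Values were gathered from published papers (main text and supplementary material), with extra details requested from the original authors when needed, and checked for typos and inconsistencies. Each receptor–molecule pair is called responsive (active) if the original authors judged the measured signal statistically different from baseline, and non-responsive (inactive) otherwise. Assay methods varied by source, often transient mammalian cell-line luciferase assays. Recorded details include cell line, G-protein, co-transfected protein and tags.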

[2] = molecular target: OR10H4 (Homo sapiens) (UniProt Q8NGA5)
Method in brief: as §1

[3] = molecular target: OR10H5 (Homo sapiens) (UniProt Q8NGA6)
Method in brief: as §1

[4] = molecular target: OR10J1 (Homo sapiens) (UniProt P30954)
Method in brief: as §1

[5] = molecular target: OR10J3 (Homo sapiens) (UniProt Q5JRS4)
Method in brief: as §1

[6] = molecular target: T1, OR10J5 (Homo sapiens) (UniProt Q8NHC4)
T1 sequence (whole entry): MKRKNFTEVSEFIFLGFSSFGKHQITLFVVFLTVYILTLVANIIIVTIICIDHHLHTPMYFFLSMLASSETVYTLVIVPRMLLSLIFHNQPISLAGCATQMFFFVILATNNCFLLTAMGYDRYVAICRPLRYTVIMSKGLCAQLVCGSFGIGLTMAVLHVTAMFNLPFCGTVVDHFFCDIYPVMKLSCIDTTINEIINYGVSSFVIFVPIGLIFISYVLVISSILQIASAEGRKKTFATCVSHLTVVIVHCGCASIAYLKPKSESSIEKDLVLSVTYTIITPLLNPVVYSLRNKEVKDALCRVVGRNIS
Method in brief: as §1

[7] = molecular target: OR10K1 (Homo sapiens) (UniProt Q8NGX5)
Method in brief: as §1

[8] = molecular target: OR10P1 (Homo sapiens) (UniProt Q8NGE3)
Method in brief: as §1

[9] = molecular target: OR10Q1 (Homo sapiens) (UniProt Q8NGQ4)
Method in brief: as §1

[10] = molecular target: OR10R2 (Homo sapiens) (UniProt Q8NGX6)
Method in brief: as §1

[11] = molecular target: T2, OR10S1 (Homo sapiens) (UniProt Q8NGN2)
T2 sequence (whole entry): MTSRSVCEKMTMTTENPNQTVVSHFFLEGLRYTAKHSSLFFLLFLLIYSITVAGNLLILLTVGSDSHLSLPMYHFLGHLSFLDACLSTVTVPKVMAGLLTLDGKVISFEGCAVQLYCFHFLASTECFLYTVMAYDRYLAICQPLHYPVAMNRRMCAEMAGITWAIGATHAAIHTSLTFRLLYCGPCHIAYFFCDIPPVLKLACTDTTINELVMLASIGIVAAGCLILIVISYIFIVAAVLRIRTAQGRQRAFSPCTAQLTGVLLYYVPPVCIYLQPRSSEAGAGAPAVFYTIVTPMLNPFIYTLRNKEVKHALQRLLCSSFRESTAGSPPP
Method in brief: as §1

[12] = molecular target: OR10T2 (Homo sapiens) (UniProt Q8NGX3)
Method in brief: as §1

[13] = molecular target: OR10V1 (Homo sapiens) (UniProt Q8NGI7)
Method in brief: as §1

[14] = molecular target: OR10W1 (Homo sapiens) (UniProt Q8NGF6)
Method in brief: as §1

[15] = molecular target: OR10X1 (Homo sapiens) (UniProt Q8NGY0)
Method in brief: as §1

[16] = molecular target: OR10Z1 (Homo sapiens) (UniProt Q8NGY1)
Method in brief: as §1

[17] = molecular target: OR11A1 (Homo sapiens) (UniProt Q9GZK7)
Method in brief: as §1

[18] = molecular target: OR11G2 (Homo sapiens) (UniProt Q8NGC1)
Method in brief: as §1

[19] = molecular target: OR10J4 (Homo sapiens) (UniProt P0C629)
Method in brief: as §1

[20] = molecular target: OR10K2 (Homo sapiens) (UniProt Q6IF99)
Method in brief: as §1

Measured: odorant receptor agonist call

Sequence of OR10X1 (Homo sapiens) (Q8NGY0 whole entry): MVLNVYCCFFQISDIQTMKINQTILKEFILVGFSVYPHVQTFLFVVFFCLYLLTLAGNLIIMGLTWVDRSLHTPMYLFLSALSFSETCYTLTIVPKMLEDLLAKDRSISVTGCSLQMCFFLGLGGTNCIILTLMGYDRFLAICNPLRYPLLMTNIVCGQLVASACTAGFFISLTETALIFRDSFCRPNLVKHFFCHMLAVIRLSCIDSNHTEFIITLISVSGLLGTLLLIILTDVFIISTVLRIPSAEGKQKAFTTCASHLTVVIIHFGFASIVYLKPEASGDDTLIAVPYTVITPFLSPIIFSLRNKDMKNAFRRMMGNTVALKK
Sequence of OR10K1 (Homo sapiens) (Q8NGX5 whole entry): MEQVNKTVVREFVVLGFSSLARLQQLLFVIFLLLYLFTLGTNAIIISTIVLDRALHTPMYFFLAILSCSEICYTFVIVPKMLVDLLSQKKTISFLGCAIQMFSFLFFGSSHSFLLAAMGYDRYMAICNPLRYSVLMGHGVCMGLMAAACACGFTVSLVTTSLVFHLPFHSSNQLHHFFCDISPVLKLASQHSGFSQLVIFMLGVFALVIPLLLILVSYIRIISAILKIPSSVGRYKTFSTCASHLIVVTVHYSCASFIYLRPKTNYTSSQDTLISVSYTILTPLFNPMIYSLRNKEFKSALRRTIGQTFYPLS
Sequence of OR10H4 (Homo sapiens) (Q8NGA5 whole entry): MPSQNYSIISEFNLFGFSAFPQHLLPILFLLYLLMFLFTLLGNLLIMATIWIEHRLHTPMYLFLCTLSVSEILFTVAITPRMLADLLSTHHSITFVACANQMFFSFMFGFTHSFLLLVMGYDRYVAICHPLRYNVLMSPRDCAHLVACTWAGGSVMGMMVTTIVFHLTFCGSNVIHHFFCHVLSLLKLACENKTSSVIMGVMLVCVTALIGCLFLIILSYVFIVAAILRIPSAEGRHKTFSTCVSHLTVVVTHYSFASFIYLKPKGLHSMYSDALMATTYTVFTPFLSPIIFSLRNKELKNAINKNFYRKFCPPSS
Sequence of OR10Z1 (Homo sapiens) (Q8NGY1 whole entry): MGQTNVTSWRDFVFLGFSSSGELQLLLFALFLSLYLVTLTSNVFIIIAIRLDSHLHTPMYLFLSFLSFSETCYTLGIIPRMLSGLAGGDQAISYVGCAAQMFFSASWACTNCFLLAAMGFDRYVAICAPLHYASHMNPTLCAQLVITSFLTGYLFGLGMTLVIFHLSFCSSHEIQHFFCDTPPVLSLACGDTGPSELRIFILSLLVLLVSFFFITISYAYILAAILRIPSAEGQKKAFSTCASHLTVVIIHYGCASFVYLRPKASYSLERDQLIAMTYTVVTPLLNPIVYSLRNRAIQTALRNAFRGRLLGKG
Sequence of OR10V1 (Homo sapiens) (Q8NGI7 whole entry): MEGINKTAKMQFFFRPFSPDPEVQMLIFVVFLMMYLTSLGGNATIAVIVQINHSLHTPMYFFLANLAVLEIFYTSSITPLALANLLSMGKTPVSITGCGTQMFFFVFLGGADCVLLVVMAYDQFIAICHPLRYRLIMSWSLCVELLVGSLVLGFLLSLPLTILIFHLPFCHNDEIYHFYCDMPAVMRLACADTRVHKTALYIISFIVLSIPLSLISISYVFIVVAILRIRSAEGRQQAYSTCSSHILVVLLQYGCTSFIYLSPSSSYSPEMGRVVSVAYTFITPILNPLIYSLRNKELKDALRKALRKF
Sequence of OR10Q1 (Homo sapiens) (Q8NGQ4 whole entry): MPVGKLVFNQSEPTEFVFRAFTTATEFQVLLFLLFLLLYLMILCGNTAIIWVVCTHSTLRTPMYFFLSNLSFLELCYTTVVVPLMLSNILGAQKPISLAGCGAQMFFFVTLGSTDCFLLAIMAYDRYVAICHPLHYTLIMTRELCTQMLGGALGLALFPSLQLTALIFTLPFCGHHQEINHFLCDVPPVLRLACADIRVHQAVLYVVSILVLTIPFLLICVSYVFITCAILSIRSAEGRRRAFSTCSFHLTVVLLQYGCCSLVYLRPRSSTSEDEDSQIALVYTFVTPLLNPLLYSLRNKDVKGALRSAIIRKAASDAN
Sequence of OR11A1 (Homo sapiens) (Q9GZK7 whole entry): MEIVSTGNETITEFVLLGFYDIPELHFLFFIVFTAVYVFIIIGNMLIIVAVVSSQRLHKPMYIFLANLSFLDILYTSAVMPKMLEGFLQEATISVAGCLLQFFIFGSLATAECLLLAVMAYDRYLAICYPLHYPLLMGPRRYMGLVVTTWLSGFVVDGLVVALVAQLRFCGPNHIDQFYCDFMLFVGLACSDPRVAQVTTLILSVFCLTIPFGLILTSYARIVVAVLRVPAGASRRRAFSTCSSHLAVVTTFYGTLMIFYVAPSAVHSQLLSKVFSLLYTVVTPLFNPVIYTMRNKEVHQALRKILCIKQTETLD
Sequence of OR10J3 (Homo sapiens) (Q5JRS4 whole entry): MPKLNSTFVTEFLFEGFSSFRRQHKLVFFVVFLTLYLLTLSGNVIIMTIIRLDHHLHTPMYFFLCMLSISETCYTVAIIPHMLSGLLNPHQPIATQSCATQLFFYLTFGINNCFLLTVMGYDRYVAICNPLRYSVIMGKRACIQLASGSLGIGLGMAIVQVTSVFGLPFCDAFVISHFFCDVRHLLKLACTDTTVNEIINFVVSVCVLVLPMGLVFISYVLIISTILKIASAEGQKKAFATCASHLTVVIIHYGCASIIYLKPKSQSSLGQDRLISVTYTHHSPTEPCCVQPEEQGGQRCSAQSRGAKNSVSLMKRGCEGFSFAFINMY
Sequence of OR10R2 (Homo sapiens) (Q8NGX6 whole entry): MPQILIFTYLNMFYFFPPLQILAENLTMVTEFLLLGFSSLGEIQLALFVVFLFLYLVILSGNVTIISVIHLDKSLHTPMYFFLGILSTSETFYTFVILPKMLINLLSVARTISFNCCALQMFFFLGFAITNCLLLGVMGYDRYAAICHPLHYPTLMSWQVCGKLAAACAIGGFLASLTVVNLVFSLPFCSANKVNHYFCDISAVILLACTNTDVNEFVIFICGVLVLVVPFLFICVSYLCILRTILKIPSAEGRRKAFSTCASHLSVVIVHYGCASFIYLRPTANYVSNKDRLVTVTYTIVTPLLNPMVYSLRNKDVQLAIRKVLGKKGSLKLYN
Sequence of OR10H5 (Homo sapiens) (Q8NGA6 whole entry): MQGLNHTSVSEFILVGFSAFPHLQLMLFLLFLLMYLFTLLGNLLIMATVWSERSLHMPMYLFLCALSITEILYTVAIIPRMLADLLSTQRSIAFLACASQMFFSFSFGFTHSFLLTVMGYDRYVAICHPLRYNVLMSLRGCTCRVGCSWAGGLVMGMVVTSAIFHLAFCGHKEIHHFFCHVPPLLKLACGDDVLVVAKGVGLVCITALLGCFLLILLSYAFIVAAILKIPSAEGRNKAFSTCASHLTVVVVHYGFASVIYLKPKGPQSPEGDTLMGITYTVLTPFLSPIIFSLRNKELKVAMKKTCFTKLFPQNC
Sequence of OR10P1 (Homo sapiens) (Q8NGE3 whole entry): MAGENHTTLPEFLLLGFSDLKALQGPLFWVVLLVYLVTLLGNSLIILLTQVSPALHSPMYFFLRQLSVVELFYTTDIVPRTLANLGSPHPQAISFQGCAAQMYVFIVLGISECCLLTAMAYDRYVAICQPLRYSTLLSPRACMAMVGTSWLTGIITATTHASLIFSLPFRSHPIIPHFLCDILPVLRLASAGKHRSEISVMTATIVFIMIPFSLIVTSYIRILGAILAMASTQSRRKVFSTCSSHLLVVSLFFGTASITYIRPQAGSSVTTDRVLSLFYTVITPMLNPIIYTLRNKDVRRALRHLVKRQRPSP
Sequence of OR10W1 (Homo sapiens) (Q8NGF6 whole entry): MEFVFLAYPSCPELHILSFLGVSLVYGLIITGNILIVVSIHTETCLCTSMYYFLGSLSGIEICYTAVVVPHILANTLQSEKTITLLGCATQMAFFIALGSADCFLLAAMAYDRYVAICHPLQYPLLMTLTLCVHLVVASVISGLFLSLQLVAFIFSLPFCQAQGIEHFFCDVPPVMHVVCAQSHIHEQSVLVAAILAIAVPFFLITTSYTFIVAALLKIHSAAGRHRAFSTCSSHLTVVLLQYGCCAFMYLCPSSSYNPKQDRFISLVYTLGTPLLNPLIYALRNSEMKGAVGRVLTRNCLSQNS
Sequence of OR11G2 (Homo sapiens) (Q8NGC1 whole entry): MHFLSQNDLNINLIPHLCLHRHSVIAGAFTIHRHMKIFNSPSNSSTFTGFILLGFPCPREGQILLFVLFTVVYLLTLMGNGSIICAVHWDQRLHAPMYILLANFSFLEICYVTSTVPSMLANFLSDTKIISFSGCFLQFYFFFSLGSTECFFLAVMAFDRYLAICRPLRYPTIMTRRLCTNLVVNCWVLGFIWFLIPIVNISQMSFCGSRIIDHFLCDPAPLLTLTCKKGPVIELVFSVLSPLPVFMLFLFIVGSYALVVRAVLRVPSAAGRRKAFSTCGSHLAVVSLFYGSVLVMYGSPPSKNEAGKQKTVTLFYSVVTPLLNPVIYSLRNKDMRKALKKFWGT
Sequence of OR10T2 (Homo sapiens) (Q8NGX3 whole entry): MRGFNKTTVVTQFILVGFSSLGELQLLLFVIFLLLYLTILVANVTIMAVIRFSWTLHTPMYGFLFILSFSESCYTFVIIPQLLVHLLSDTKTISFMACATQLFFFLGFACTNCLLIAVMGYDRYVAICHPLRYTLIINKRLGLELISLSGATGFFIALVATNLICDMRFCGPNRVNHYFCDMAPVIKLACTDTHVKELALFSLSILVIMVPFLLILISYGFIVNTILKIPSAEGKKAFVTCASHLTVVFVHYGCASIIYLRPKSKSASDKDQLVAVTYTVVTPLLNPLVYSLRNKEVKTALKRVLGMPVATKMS
Sequence of OR10H3 (Homo sapiens) (O60404 whole entry): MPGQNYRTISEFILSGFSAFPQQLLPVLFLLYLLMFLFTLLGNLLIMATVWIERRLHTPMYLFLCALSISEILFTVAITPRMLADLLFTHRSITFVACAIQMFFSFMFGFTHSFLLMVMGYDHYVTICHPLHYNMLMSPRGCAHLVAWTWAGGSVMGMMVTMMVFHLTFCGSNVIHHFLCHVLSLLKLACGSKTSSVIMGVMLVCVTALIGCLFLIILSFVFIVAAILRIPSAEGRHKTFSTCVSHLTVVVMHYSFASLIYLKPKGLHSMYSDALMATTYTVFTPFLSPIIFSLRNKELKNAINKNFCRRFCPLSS

C=CCOC(=O)Cc1ccccc1
not listed: [19] | [20]
inactive: all other assays above

Cc1c([N+](=O)[O-])c(C)c([N+](=O)[O-])c(C(C)(C)C)c1[N+](=O)[O-]
not listed: [4]
inactive: all other assays above

COc1ccc(C=O)cc1
inactive: [11]

O=c1cc(O)c2ccccc2o1
inactive: [6]

Cc1cccc(C)c1
inactive: [11]

CCC1CCC(=O)O1 (configuration not stated)
inactive: [6]

C=CCc1ccccc1
inactive: [6]

Source: the M2OR odorant receptor database
